Results published in ChEMBL document CHEMBL1146277, “The discovery of 6-[2-(5-chloro-2-{[(2,4-difluorophenyl)methyl]oxy}phenyl)-1-cyclopenten-1-yl]-2-pyridinecarboxylic acid, GW848687X, a potent and selective prostaglandin EP1 receptor antagonist for the treatment of inflammatory pain” (Bioorg Med Chem Lett, 2007).
Active and inactive are the calls of the source. The calls are words filed in the database; no cut-off is given here.

How the values were obtained:
[1] = target: T1, Prostaglandin E2 receptor EP3 subtype (Homo sapiens, UniProt P43115); assay: Inhibition of human EP3 receptor
T1 sequence (P43115 whole entry): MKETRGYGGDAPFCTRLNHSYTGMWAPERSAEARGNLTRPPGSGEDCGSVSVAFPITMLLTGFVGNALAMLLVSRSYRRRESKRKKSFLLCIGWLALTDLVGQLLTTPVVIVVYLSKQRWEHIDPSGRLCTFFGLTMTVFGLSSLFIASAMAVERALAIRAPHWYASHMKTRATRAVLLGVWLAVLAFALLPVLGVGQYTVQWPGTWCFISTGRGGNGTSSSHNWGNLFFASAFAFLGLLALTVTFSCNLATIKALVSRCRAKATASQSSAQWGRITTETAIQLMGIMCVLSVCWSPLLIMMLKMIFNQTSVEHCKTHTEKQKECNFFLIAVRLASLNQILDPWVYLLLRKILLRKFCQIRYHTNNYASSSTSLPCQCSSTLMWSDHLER

[2] = target: T2, Prostaglandin E2 receptor EP1 subtype (Homo sapiens, UniProt P34995); assay: Inhibition of human EP1 receptor
T2 sequence (P34995 whole entry): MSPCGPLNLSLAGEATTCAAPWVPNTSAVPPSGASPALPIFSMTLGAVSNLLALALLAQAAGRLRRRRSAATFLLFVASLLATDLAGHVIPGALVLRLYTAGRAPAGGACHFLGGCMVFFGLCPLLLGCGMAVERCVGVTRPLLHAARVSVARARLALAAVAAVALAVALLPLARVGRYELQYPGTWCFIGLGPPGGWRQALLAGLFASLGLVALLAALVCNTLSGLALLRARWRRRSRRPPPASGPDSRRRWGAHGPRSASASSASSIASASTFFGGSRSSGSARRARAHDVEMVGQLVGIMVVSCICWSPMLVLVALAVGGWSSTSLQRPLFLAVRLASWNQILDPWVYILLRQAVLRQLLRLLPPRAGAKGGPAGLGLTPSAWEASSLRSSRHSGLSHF

[3] = Intrinsic clearance in rat liver microsomes; format: ADME, Microsome
Method in brief: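 Rate of metabolism measured as intrinsic clearance (ml/min/g) in a rat microsomal assay.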

Cytochrome P450 2C9 = Cytochrome P450 2C9 (Homo sapiens, UniProt P11712); assay: Inhibition of human CYP2C9; format: ADME
Cytochrome P450 2C9, sequence (P11712 whole entry): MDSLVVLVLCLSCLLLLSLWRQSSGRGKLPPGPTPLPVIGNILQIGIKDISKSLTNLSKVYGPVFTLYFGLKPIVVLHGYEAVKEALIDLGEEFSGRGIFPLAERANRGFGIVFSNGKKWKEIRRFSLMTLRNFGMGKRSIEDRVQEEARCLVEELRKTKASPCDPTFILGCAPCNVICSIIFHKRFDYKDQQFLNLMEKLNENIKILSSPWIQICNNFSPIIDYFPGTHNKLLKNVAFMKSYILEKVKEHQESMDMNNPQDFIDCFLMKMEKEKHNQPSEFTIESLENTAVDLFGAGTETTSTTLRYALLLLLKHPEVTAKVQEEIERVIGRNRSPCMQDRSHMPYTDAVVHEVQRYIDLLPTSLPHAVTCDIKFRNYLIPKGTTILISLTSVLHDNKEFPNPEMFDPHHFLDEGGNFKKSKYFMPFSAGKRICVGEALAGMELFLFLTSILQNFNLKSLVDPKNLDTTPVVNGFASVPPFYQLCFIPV
Method in brief: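 Inhibition measured in a human recombinant CYP2C9 isozyme assay; IC₅₀ reported in µM.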

Rattus norvegicus [4] = assay: Reversal of hypersensitivity in FCA rat model of acute inflammatory pain at 5 mg/kg, po; format: functional
Method in brief: (§1)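 Freund's complete adjuvant injected into one hind paw; 24 h later, with hypersensitivity established, rats received a single oral dose of test compound in 1% methylcellulose. Hypersensitivity was read by weight bearing as percent inhibition (reversal) for each dose. Tested either as a single 5 mg/kg po dose or as a 3-point dose response, with ED₅₀ calculated as the dose giving 50% reversal.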

[5] = Lipophilicity, log D of the compound; format: physicochemical; details: octanol/water
[6] = Blood clearance in rat; format: ADME, organism-based; details: whole blood
Rattus norvegicus [7] = assay: Reversal of antihyperalgesic effect in chronic rat model of joint pain at 30 mg/kg bid for 5 days
[8] = Oral bioavailability in dog; format: ADME, organism-based, Canis lupus familiaris; details: in vivo
Rattus norvegicus [9] = assay: Reversal of hypersensitivity in po dosed FCA rat model of acute inflammatory pain; format: functional; method in brief: as §1
[10] = Oral bioavailability in rat; format: ADME, organism-based; details: in vivo
[11] = Half life in dog; format: ADME, organism-based, Canis lupus familiaris; details: in vivo
[12] = Half life in rat; format: ADME, organism-based; details: in vivo
[13] = target: T2, Prostaglandin E2 receptor EP1 subtype; assay: Antagonist activity at human EP1 receptor; format: functional; details: read-out: pA2 (converted)
[14] = Half life in rat at 1 mg/kg, iv; format: ADME, organism-based; parameters: dose 1 mg/kg, route intravenous; details: in vivo
[15] = Blood clearance in rat at 1 mg/kg, iv; format: ADME, organism-based; parameters: dose 1 mg/kg, route intravenous; details: whole blood
[16] = Volume of distribution in rat at 1 mg/kg, iv; format: ADME, organism-based; parameters: dose 1 mg/kg, route intravenous; details: in vivo, read-out: Vdss

SMILES	IC50 [1] [nM]	IC50 [2] [nM]	other results
N#Cc1ccc(OCc2ccc(F)cc2F)c(C2=C(c3cccc(C(=O)O)c3)CCC2)c1	> 3160	39.8	
CS(=O)(=O)c1ccc(OCc2ccc(F)cc2)c(C2=C(c3cccc(C(=O)O)c3)CCC2)c1	> 3160	79.4	
O=C(O)c1cncc(C2=C(c3cc(Cl)ccc3OCc3ccc(F)cc3F)CCC2)n1		2	CLint scaled [3]: 2.6 mL/min/g; IC50 (Cytochrome P450 2C9): 12000 nM; Activity (Rattus norvegicus [4]): 52%; logD [5]: 1.6
O=C(O)c1cc(C2=C(c3cc(Cl)ccc3OCc3ccccc3)CCC2)ncn1		200	logD [5]: 1.2
O=C(O)c1cccc(C2=C(c3ccccc3OCc3ccc(F)cc3F)CCC2)c1	> 3160	25.1	
O=C(O)c1cccc(C2=C(c3cc(Br)ccc3OCc3ccc(Cl)cc3F)CCC2)c1	> 3160	2.51	
O=C(O)c1cnnc(C2=C(c3cc(Cl)ccc3OCc3ccc(F)cc3F)CCC2)c1		6.31	CLint scaled [3]: 14 mL/min/g; IC50 (Cytochrome P450 2C9): 5400 nM; logD [5]: 1.2
O=C(O)c1ccnc(C2=C(c3cc(Cl)ccc3OCc3ccccc3)CCC2)n1		158	logD [5]: 0.8
O=C(O)c1cccc(C2=C(c3cc(Cl)ccc3OCc3ccc(F)cc3F)CCC2)n1		2.51	clearance [6]: 7 mL/min/kg; CLint scaled [3]: 2.9 mL/min/g; Activity (Rattus norvegicus [7]): Active; bioavailability [8]: 53%; ED50 (Rattus norvegicus [9]): 1.3 mg/kg; bioavailability [10]: 54%; half-life [11]: 2 h; IC50 (Cytochrome P450 2C9): 14000 nM; logD [5]: 2.6; half-life [12]: 2.2 h; Kb [13]: 0.794 nM
O=C(O)c1ccnc(C2=C(c3cc(Br)ccc3OCc3ccc(F)cc3)CCC2)c1		3.16	CLint scaled [3]: 20 mL/min/g; IC50 (Cytochrome P450 2C9): 5000 nM; logD [5]: 2.7
CS(=O)(=O)c1ccc(OCc2ccccc2)c(C2=C(c3cccc(C(=O)O)c3)CCC2)c1	> 3160	79.4	
N#Cc1ccc(OCc2ccc(F)cc2)c(C2=C(c3cccc(C(=O)O)c3)CCC2)c1	> 3160	398	
O=C(O)c1cccc(C2=C(c3cc(Cl)ccc3OCc3ccccc3)CCC2)c1	> 3160	5.01	
O=C(O)c1cccc(C2=C(c3cc(Br)ccc3OCc3ccc(Cl)c(Cl)c3)CCC2)c1	> 3160	100	
CSc1ccc(OCc2ccc(F)cc2F)c(C2=C(c3cccc(C(=O)O)c3)CCC2)c1	> 3160	15.8	
O=C(O)c1cccc(C2=C(c3ccccc3OCc3ccc(Cl)cc3F)CCC2)c1	> 3160	50.1	
N#Cc1ccc(OCc2ccccc2)c(C2=C(c3cccc(C(=O)O)c3)CCC2)c1	> 3160	100	

SMILES	IC50 [1] [nM]	IC50 [2] [nM]	other results
COc1ccc(COc2ccccc2C2=C(c3cccc(C(=O)O)c3)CCC2)cc1	> 3160	100	
Cc1ncc(C2=C(c3cc(Cl)ccc3OCc3ccc(F)cc3)CCC2)cc1C(=O)O		1.58	CLint scaled [3]: 3.8 mL/min/g; IC50 (Cytochrome P450 2C9): 9000 nM; Activity (Rattus norvegicus [4]): <30%; logD [5]: 2.7
O=C(O)c1cccc(C2=C(c3ccccc3OCc3ccc(Cl)c(Cl)c3)CCC2)c1	> 3160	398	
CS(=O)(=O)c1ccc(OCc2ccc(F)cc2F)c(C2=C(c3cccc(C(=O)O)c3)CCC2)c1	> 3160	15.8	
N#Cc1ccc(OCc2ccc(Cl)cc2)c(C2=C(c3cccc(C(=O)O)c3)CCC2)c1	> 3160	200	
COc1ccc(COc2ccc(Br)cc2C2=C(c3cccc(C(=O)O)c3)CCC2)cc1	> 3160	39.8	
O=C(O)c1cc(C2=C(c3cc(C(F)(F)F)ccc3OCc3ccccc3)CCC2)ccn1		39.8	
O=C(O)c1cc(C2=C(c3cc(Cl)ccc3OCc3ccccc3)CCC2)cnn1		39.8	
O=C(O)c1cncc(C2=C(c3cc(C(F)(F)F)ccc3OCc3ccccc3)CCC2)c1		10	clearance [6]: 22 mL/min/kg; CLint scaled [3]: 2.2 mL/min/g; ED50 (Rattus norvegicus [9]): 1.3 mg/kg; IC50 (Cytochrome P450 2C9): 14000 nM; logD [5]: 2.7; half-life [12]: 4.1 h
O=C(O)c1cccc(C2=C(c3cc(Br)ccc3OCc3ccc(F)cc3F)CCC2)c1	> 3160	5.01	half-life [14]: 0.2 h; clearance [15]: 35 mL/min/kg; Vd [16]: 0.6 L/kg
O=C(O)c1cccc(C2=C(c3ccccc3OCc3ccccc3)CCC2)c1	> 3160	6.31	
O=C(O)c1cccc(C2=C(c3cc(Br)ccc3OCc3ccc(Cl)cc3)CCC2)c1	> 3160	12.6	clearance [15]: 33 mL/min/kg; Vd [16]: 0.4 L/kg
CSc1ccc(OCc2ccc(F)cc2)c(C2=C(c3cccc(C(=O)O)c3)CCC2)c1	> 3160	31.6	
O=C(O)c1cccc(C2=C(c3cc(Br)ccc3OCc3ccc(F)cc3)CCC2)c1	> 3160	20	half-life [14]: 0.2 h; clearance [15]: 46 mL/min/kg; Vd [16]: 0.7 L/kg
O=C(O)c1cccc(C2=C(c3cc(Br)ccc3OCc3ccccc3)CCC2)c1	> 3160	12.6	half-life [14]: 0.3 h; clearance [15]: 52 mL/min/kg; Vd [16]: 1 L/kg
CSc1ccc(OCc2ccccc2)c(C2=C(c3cccc(C(=O)O)c3)CCC2)c1	> 3160	63.1	
